Measured values reported in the EternaBench riboswitch data.

Tested on: MS2 coat protein
Test: apparent Kd, MS2 coat protein; higher = weaker binding; RNA-MaP array; FMN 200 µM where present
Outline: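 Designs on Illumina sequencing-chip clusters, transcribed by stalled E. coli RNA polymerase, were exposed to SNAP-549-labelled MS2 coat protein in doubling steps from 0.7 or 1.5 nM up to 3 µM, without and then with constant ligand. The buffer held 100 mM Tris-HCl pH 7.5, 80 mM KCl, 4 mM MgCl2, BSA, DTT, yeast tRNA and Tween-20. Apparent Kd values are medians of filtered per-cluster binding-curve fits to green signal normalised to red-channel RNA signal and control-cluster median Fmax.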

[1] = designed as: OFF switch for flavin mononucleotide, no ligand
[2] = ligand present: flavin mononucleotide, designed as: OFF switch for flavin mononucleotide
[3] = designed as: ON switch for flavin mononucleotide, no ligand
[4] = ligand present: flavin mononucleotide, designed as: ON switch for flavin mononucleotide

Sequence | apparent Kd [1] | apparent Kd [2] | apparent Kd [3] | apparent Kd [4]
GUAGAGUAGUGAGGAUAUACGAGUACGAUAGUACGGCGAUCCAAUAAUACAUGAGGAUCACCCAUGUAGAAGGCACUUCUCUAC | 8.53 nM | 98.7 nM | – | –
GUAGAGUCAGGAUAUACGAGAUCGAAAGAUCGGCGGUCUGUACAUGAGGAUCACCCAUGUAGAAGGGACUCUAC | 16.4 nM | 94.4 nM | – | –
GUAGCAUACAGAGGAUAUCUUAACCGGAAACGGACAUGAGGAUCACCCAUGUGGCGAAAGCCUAGGGAGAAGGCUGAAUGCUAC | – | – | 10.2 nM | 11.1 nM
GUAGCAUACAGAGGAUAUUCAAACCACAAAAGUGGACAUGAGGAUCACCCAUGUGGCGAAAGCCGGGAGAAGGCUGAAUGCUAC | – | – | 15.9 nM | 14.3 nM
GUAGCAUACCAAGGAUAUUCAUAUAAUAAGUAAACAUGAGGAUCACCCAUGUAGUGAGAGCCUUGGGAGAAGGUGGAAUGCUAC | – | – | 16.6 nM | 18.3 nM
GUAGCAUACCGAGGAUAUUCAGGGCGUGGAUAUACAUGAGGAUCACCCAUGUGGCGGAAGCCUAGGGAGAAGGCGGGCUGCUAC | – | – | 21.6 nM | 16.3 nM
GUAGCAUACCGAGGAUAUUCAUACCGGAAACGGACAUGAGGAUCACCCAUGUAGCGAAAGCUUUGGGAGAAGGCGGAAUGCUAC | – | – | 905 nM | 33.9 nM
GUAGCAUACCGAGGAUAUUCGUCCGGAUUACGGACAUGAGGAUCACCCAUGUGGCGAAAGCCUUGGGAGAAGGCGGAAUGCUAC | – | – | 732 nM | 247 nM
GUAGCAUACCGAGGAUAUUCUUACCGGAAACGGACAUGAGGAUCACCCAUGUGGCGAAAGCCUUUGGAGAAGGCGGAAUGCUAC | – | – | 12.4 nM | 12.4 nM
GUAGCAUACGGAGGAUAUCCAUACCGGAAACGGACAUGAGGAUCACCCAUGUGGCGAAAGCCUUGGGAGAAGGCCGUAUGCUAC | – | – | 4.63 nM | 3.67 nM
GUAGCAUAGGGAGGAUAUUCAUAUAAUAAAUAAACAUGAGGAUCACCCAUGUGGCGAAAGCCUUGGGAGAAGGCCCAAUGCUAC | – | – | 866 nM | 36.2 nM
GUAGCAUAGUCAGGAUAUUCAUAUAAUAAAUAAACAUGAGGAUCACCCAUGUGGCGAAAGCCUUGGGAGAAGGGACAAUGCUAC | – | – | 1210 nM | 90.2 nM
GUAGCAUGCCAAGGAUAUUCAUAUAAUAAGUAAACAUGAGGAUCACCCAUGUAGUGAGAGCCUUGGGAGAAGGUGGGAUGCUAC | – | – | 26.7 nM | 41.9 nM
GUAGCAUUAUAAGGAUAUUCAUACCGGAAACGGACAUGAGGAUCACCCAUGUGGCGAAAGCCUUGGGAGAAGGUAUUAUGCUAC | – | – | 537 nM | 24.9 nM
GUAGCAUUCUGAGGAUAUUCAUAUAAUAAAUAAACAUGAGGAUCACCCAUGUGGCGAAAGCCUUGGGAGAAGGCAGUAUGCUAC | – | – | 660 nM | 42.1 nM
GUAGCUACAUGAGGAUCACCCAUGUAGGAUAUCGCUAUUGUAAUCAUGAAACAUGAUUACAAUAGCGAGAAGGACAUGUGCUAC | 20.9 nM | 25.2 nM | – | –
GUAGCUACUAUUAUACAUGAGGAUCACCCAUGUUACAUGGGUAAGGAUAUUGAAGUUAUUAUUAUCAAGAAGGUACUAUGCUAC | – | – | 570 nM | 102 nM
GUAGCUAUCGGAGGAUAUUCAUGAUACAUGAGGAUCACCCAUGUUAAAGUGGGAGAAGGCCGAUAGCUACAAGAGCGAAAGCUC | – | – | 44.8 nM | 6.87 nM
GUAGCUAUUAUUAUACAUGAGGAUCACCCAUGUUACAUGUGUAAGGAUAUUGAAGUUUUUAUAAUCAAGAAGGUACUAUGCUAC | – | – | 16.8 nM | 9.2 nM
GUAGGACAUGAGGAUCACCCAUGUGGGAGGGAACGAGGAUAUGUGAAAGGAUUGAAGAGGACAGAAGGCGUGGAGG | – | – | 44.4 nM | 35.3 nM
GUAGUGUAUGUAGGAUAUGUGAAGCAAAGCUUCACAGAAGGACAUGAGGAUCACCCAUGUAUUGCAGUCUGCAAUCAGACUGCU | 43.4 nM | 152 nM | – | –
GUAUAUAGUGUGAGGAUAUGCUGGUCCUUGGAUCAGCAGAAGGCACAUGAGGAUCACCCAUGUAGUUAAAUAUG | 26.8 nM | 100 nM | – | –
GUAUCGUGAGGAUAUCAUGAUUGACUUAGUUUAUGUCAGCGUGAGAAGGCACAUGAGGAUCACCCAUGUGAUUA | 24.7 nM | 54.9 nM | – | –
GUAUCGUGAGGAUAUCAUGAUUGACUUUUGUUUUGUCAGCGUGAGAAGGCACAUGAGGAUCACCCAUGUGAUUA | 22.3 nM | 52.9 nM | – | –
GUAUCUCCUGACAUGAGGAUCACCCAUGUUUAAUUAUUAAAUCAGGAUAUCCUCUCGAAACGAGAGGAGAAGGGAUAAGAUACU | – | – | 5.66 nM | 5.72 nM
GUAUCUUACCAAGGAUAUUUAAGAUUUGUGUAGACAUGAGGAUCACCCAUGUGGCCUUAGUCACGGGAGAAGGUGGUUUGAUAC | – | – | 940 nM | 492 nM
GUAUGGAUUACAGGAUAUGUUAGUUUUAAGUGUAUUGGUUAUUACUUAAUUACAGAAGGGUAUUACAUGAGGAUCACCCAUGUA | – | – | 16 nM | 11.5 nM
GUAUUUAGAUAAGGAUAUAAGUCUAGGACAUGAGGAUCACCCAUGUGUGUCUUAGAAGGUAUUUGGGUAAUAUUGUUACAGUAA | – | – | 160 nM | 114 nM

Sequence | apparent Kd [1] | apparent Kd [2] | apparent Kd [3] | apparent Kd [4]
GUAUUUAUAUAAGGAUAUAAGUCUAGGACAUGAGGAUCACCCAUGUGUGUCUUAGAAGGUAUAUAGGUAAUACUGUUACAGUAA | – | – | 86.1 nM | 23.6 nM
GUCAGCUCGUGAGGAUAUACAACACAGCUUCGGCAGUGUAUUAAGAUCACAUGAGGAUCACCCAUGUAGAAGGCACGAGCUGAU | 13.1 nM | 209 nM | – | –
GUCAGCUCGUGAGGAUAUACAACACUGCUUCGGCAGUGUAUUAAGAUAACAUGAGGAUCACCCAUGUAGAAGGCACGAGCUGAU | 5.58 nM | 8.48 nM | – | –
GUCAGCUCGUGAGGAUAUACAACACUGCUUCGGCAGUGUAUUAAGAUCACAUGAGGAUCACCCAUGUAGAAGGCACGAUCUGAU | 13.6 nM | 220 nM | – | –
GUCAGCUCGUGAGGAUAUACAACACUGCUUCGGCAGUGUAUUAAGCUCACAUGAGGAUCACCCAUGUAGAAGGCACGAGCUGAU | 5.37 nM | 11.2 nM | – | –
GUCAGCUCGUGAGGAUAUACAACACUGCUUCGGCCGUGUAUUAAGAUCACAUGAGGAUCACCCAUGUAGAAGGCACGAGCUGAU | 13.6 nM | 228 nM | – | –
GUCAGCUCGUGAGGAUAUACAACACUGCUUCUGCAGUGUAUUAAGAUCACAUGAGGAUCACCCAUGUAGAAGGCACGAGCUGAU | 12.8 nM | 234 nM | – | –
GUCAGCUCGUGAGGAUAUACAACAUUGCUUCGGCAGUGUAUUAAGAUCACAUGAGGAUCACCCAUGUAGAAGGCACGAGCUGAU | 14.1 nM | 243 nM | – | –
GUCAGCUCGUGAGGAUAUACAUGAGGAUCACCCAUGUGAUCAAUAGCAGCUUCGGCUGCAUACAUGUAGAAGGCACGAGCUGAU | 43.1 nM | 62.9 nM | – | –
GUCAGCUCGUGAGGAUAUACAUGUGCUGGAUACAGCACUAUUGAGUUCACAUGAGGAUCACCCAUGUAGAAGGCACGAGCUGAU | 15.1 nM | 28.1 nM | – | –
GUCAGCUCGUGAGGAUAUGCAACACUGCUUCGGCAGUGUAUUAAGAUCACAUGAGGAUCACCCAUGUAGAAGGCACGAGCUGAU | 6.36 nM | 34.8 nM | – | –
GUCAGGAAUGUAGGAUAUCGUCAGGAUAACUGGCGAGAAGGACAUGAGGAUCACCCAUGUAAAAUGAAAGAUAAUAAACCUGGC | 19.3 nM | 31.1 nM | – | –
GUCAUCAUAUGAGGAUAUGACACCGAAACGGUGUCAGAAGGCAUGUCGAUAGACAUGAGGAUCACCCAUGUUUACAUGAUGACA | – | – | 84.3 nM | 19.7 nM
GUCAUGUCAGGAUAUUUUGGUCAACUCAUCGGUCGACCCUAAGAGAAGGGACAUGAGGAUCACCCAUGUUCGCA | 26.8 nM | 77.8 nM | – | –
GUCAUGUGAGGAUAUGUAGCCACGAAAUCUUGUAGAGGCAGACAGAAGGCACAUGAGGAUCACCCAUGUGUUUU | 31.6 nM | 258 nM | – | –
GUCAUGUUAGGAUAUCUGGCAUGUGACUUCGGUCACUGUCCAGAGAAGGAACAUGAGGAUCACCCAUGUUGGAC | 75.1 nM | 57.1 nM | – | –
GUCAUUAAACAGAAGGUGUAGUACAUGAGGAUCACCCAUGUAUAACUAACUAAAUUUGUAAUUAACAAGGAUAUGUACUAAUCG | – | – | 6.58 nM | 6.63 nM
GUCAUUAAACAGAAGGUGUUGUACAUGAGGAUCACCCAUGUUUAUCUAAUUAAAUUUGUAAUUAACAAGGAUAUGUACUAAUCG | – | – | 231 nM | 131 nM
GUCCAGUUAGGAUAUCAAUGCCACAACAUGAGGAUCACCCAUGUUUGGGUCCCUCACCAAUGAGAAGGAACGGGAC | 34.7 nM | 99.1 nM | – | –
GUCCCGUCUAGCUUCAGCACAUGAGGAUCACCCAUGUCCUAGAGAAGGGCCUAGAGUUAUCAAAGGCAGGAUAUCUGCACAUGG | 30.8 nM | 47.7 nM | – | –
GUCCUUUCUGAGGAUAUUAUCUGGUUCGAUUGAUAAGAAGGCAGUACAUGAGGAUCACCCAUGUGGGUCGUUUG | 37.3 nM | 244 nM | – | –
GUCGAGUGAGGAUAUGGUGAGUAGUGCCUGAGCGCUGCUCACCAGAAGGCACAUGAGGAUCACCCAUGUAUAGC | – | 29 nM | – | –
GUCGAGUGAGGAUAUGGUGAGUAGUGCCUGAGCGCUGCUCACCAGAAGGCACAUGAGGAUCACCCAUGUAUGUC | 13.7 nM | 20.7 nM | – | –
GUCGGAAACGACAAAAGUAGCAUACGAGAAGGCUGAUCCAAGACAUGAGGAUCACCCAUGUAGUUAGAGGAUAUUGGAUGCUAC | – | – | 63.8 nM | 10.7 nM
GUCGGAAACGACAAAAGUAUGGAUCCAGAAGGCAUGACACAUGAGGAUCACCCAUGUCUAAGAUAUGAGGAUAUGGAUCCAUAC | – | – | 4.97 nM | 4.71 nM
GUCGGAUGUAUAGGAUAUCGACUGGAUAACAGUCGAGAAGGAUACAUGAGGAUCACCCAUGUAAUAAUAAUAAUAAUAACCGAC | 12.8 nM | 24.6 nM | – | –
GUCGGCUCGUGAGGAUAUACAACACUGCUUCGGCAGUGUAUUAAGAUCACAUGAGGAUCACCCAUGUAGAAGGCACGAGCUGAU | 13.8 nM | 221 nM | – | –
